Where two headings read alike, the source gives them in different places.
Key:
honey bee CYP9Q3 [1] = biological target: T1, honey bee CYP9Q3 (Apis mellifera, UniProt A0A7M7LMV1); assay: Fluorescence-based BOMFC probe assay with recombinantly expressed CYP9Q3; format: biochemical; details: for Hill slope CYP9Q3: fungicides
T1 sequence (A0A7M7LMV1 1-517): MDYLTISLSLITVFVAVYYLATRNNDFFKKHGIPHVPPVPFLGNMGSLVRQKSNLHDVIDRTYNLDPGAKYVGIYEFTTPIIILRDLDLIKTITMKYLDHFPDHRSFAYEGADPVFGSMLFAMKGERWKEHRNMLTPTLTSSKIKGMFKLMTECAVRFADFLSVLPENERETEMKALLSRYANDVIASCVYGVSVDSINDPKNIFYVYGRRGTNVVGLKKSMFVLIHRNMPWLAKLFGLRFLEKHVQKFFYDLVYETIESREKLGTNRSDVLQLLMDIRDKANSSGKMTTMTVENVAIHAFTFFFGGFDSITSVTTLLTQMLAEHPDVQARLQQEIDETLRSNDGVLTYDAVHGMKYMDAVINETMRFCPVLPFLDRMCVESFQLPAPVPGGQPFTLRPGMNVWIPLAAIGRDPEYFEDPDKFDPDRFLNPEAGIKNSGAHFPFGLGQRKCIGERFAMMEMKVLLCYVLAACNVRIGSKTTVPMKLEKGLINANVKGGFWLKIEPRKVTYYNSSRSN
T1 sequence (A0A8U1CY41 1-694 partner): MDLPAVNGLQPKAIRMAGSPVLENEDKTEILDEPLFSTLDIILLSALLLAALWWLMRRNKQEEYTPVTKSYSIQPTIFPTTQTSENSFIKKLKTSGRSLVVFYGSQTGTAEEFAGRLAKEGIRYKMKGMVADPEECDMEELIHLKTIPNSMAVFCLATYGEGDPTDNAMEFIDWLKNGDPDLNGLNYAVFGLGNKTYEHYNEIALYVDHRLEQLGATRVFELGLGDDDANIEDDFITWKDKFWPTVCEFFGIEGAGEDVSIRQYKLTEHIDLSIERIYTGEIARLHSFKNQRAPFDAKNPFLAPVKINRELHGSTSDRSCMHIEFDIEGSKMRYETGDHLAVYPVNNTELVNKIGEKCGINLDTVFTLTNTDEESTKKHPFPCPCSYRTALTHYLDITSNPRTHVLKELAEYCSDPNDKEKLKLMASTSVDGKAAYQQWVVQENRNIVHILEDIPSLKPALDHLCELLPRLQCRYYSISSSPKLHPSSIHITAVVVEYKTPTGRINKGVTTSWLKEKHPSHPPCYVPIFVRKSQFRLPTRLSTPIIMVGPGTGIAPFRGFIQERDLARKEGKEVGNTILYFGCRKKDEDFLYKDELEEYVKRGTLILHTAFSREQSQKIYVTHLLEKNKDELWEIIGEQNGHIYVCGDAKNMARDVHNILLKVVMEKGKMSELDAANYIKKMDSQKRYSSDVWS

honey bee CYP9Q2 [2] = biological target: T2, honey bee CYP9Q2 (Apis mellifera, UniProt A0A7M7R6F2); assay: Fluorescence-based BOMFC probe assay with recombinantly expressed CYP9Q2; format: biochemical; details: for Hill slope CYP9Q2: fungicides
T2 sequence (A0A7M7R6F2 1-532): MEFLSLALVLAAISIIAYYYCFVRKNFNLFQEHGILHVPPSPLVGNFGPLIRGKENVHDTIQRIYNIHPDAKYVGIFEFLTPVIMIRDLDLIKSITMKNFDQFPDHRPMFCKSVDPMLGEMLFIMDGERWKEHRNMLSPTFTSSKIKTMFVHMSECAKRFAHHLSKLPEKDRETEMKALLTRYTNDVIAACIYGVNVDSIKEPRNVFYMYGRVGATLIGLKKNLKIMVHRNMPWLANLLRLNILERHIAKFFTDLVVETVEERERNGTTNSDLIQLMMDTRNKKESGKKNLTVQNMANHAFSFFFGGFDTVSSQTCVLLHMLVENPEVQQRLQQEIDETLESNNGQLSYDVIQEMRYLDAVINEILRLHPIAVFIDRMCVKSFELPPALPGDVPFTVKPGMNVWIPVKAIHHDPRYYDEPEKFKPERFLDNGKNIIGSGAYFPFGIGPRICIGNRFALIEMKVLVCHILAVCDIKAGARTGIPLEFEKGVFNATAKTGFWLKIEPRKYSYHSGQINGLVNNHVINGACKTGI
T2 sequence (A0A8U1CY41 1-694 partner): T1 sequence (A0A8U1CY41 1-694 partner)

[3] = tested on: transgenic Drosophila melanogaster CYP9Q2 × Hsp70; assay: Drosophila diet overlay bioassay, strain expressing honey bee CYP9Q2; format: in vivo; details: for LD50 48 h: CYP9Q2 × Hsp70 adults, diet overlay; for RR (resistance ratio): LD50 of CYP9Q2 × Hsp70 divided by LD50 of Empty × Hsp70; for Slope: probit analysis, CYP9Q2 × Hsp70
Summary of the method: (§1)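 F1 adults came from crossing UAS strains carrying honey bee CYP9Q2 or CYP9Q3, or a control strain lacking the transgene, with a GAL4-Hsp70 driver. Flies were heat-shocked at 37 °C three times for 30 min the day before, then again just before testing. The test compound in acetone was diluted 1:2 in water with 0.1% (w/v) Triton X-100 and spread over artificial diet. Mortality was scored at 48 h. Values came from probit analysis; resistance ratio = transgenic LD50 / control LD50.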

[4] = tested on: Drosophila melanogaster Empty × Hsp70 (reference control strain); assay: Drosophila diet overlay bioassay, control strain; format: in vivo; details: Empty × Hsp70 adults
Summary of the method: as §1

[5] = tested on: Apis mellifera worker bees; details: honey bee, reported value; cited from earlier work
honey bee CYP6AQ1 = biological target: T3, honey bee CYP6AQ1 (Apis mellifera, UniProt F1DPP0); assay: Fluorescence-based BOMFC probe assay with recombinantly expressed CYP6AQ1; format: biochemical; details: for inhibition of CYP6AQ1-mediated BOMFC metabolism: 100 μM
T3 sequence (F1DPP0 1-514): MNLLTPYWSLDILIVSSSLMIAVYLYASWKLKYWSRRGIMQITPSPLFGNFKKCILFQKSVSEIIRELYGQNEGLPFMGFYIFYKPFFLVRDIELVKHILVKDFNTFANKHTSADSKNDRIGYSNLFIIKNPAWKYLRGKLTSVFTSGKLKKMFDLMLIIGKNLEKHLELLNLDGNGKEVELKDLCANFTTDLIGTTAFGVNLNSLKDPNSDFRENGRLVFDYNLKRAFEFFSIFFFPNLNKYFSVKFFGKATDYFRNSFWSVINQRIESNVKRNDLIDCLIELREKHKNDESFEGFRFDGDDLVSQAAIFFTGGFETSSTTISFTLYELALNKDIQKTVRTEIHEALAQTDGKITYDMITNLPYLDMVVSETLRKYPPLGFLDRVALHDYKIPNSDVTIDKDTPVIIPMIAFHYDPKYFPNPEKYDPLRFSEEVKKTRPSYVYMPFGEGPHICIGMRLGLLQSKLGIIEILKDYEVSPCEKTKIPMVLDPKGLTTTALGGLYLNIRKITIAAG
T3 sequence (A0A8U1CY41 1-694 partner): T1 sequence (A0A8U1CY41 1-694 partner)

[6] = tested on: transgenic Drosophila melanogaster CYP9Q3 × Hsp70; assay: Drosophila diet overlay bioassay, strain expressing honey bee CYP9Q3; format: in vivo; details: for LD50 48 h: CYP9Q3 × Hsp70 adults, diet overlay; for RR (resistance ratio): LD50 of CYP9Q3 × Hsp70 divided by LD50 of Empty × Hsp70; for Slope: probit analysis, CYP9Q3 × Hsp70
Summary of the method: as §1

[7] = Honey bee acute contact toxicity and synergism study; format: in vivo, Apis mellifera; details: female, Apis mellifera (honey bee), in vivo, topical, honey bee mortality
Summary of the method: (§2)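 OECD 214 acute contact test, modified for the synergist. Mixed-age workers came from the honey super of three queen-right colonies untreated for at least 6 months. Propiconazole was applied at 10 μg/bee. Controls received acetone or propiconazole alone. Mortality was scored at 48 h. Groups were compared by unpaired t-test (P < 0.01), with SEM shown.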

[8] = tested on: Apis mellifera worker bees; assay: as above; format: in vivo; details: for effect of propiconazole pretreatment on acute contact toxicity: 10 μg/bee propiconazole 1 h prior to insecticide application
Summary of the method: as §2

honey bee CYP9Q2 [9] = biological target: T2, honey bee CYP9Q2; details: BOMFC probe, ref Haas et al. (2021)[33], cited from earlier work
honey bee CYP9Q3 [10] = biological target: T1, honey bee CYP9Q3; details: BOMFC probe, ref Haas et al. (2021)[33], cited from earlier work
[11] = IC50 CYP9Q3, fungicides, BOMFC probe
[12] = IC50 CYP9Q2, fungicides, BOMFC probe
[13] = IC50 CYP9Q3, diamides, BOMFC probe 6.5 μM
[14] = IC50 CYP9Q2, diamides, BOMFC probe 15 μM
[15] = highest concentration tested, 100 μM

## O=C(Nc1ccccc1-c1ccc(Cl)cc1)c1cccnc1Cl [Boscalid, boscalid]
Honey bee CYP9Q3 [1]; [11]
  IC50: 4.13 µM
Honey bee CYP9Q3 [1]; BOMFC probe
  Hill slope CYP9Q3: −1.05
Honey bee CYP9Q2 [2]; [12]
  IC50: > 10 µM

## CNC(=O)c1cc(Cl)cc(C)c1NC(=O)c1cc(Br)nn1-c1ncccc1Cl [Chlorantraniliprole]
Honey bee CYP9Q3 [1]; [13]
  IC50: 17.4 µM
Honey bee CYP9Q2 [2]; [14]
  IC50: 93.4 µM
[3]
  LD50 48 h: 96.2 ppm
  RR (resistance ratio): 4.34
  Slope: 1.74
[4]
  LD50 48 h: 22.2 ppm
[5]
  LD50: > 4 μg/bee
Honey bee CYP6AQ1
  IC50: > 100 µM
  inhibition of CYP6AQ1-mediated BOMFC metabolism: not inhibited
[6]
  LD50 48 h: 155 ppm
  RR (resistance ratio): 6.99
  Slope: 2.86
[7]; 0.2 μg/bee, topical 0.2 μg/bee CPR alone, 48 h
  mortality at 48 h: 3.6%
[7]; 2 μg/bee, topical 2 μg/bee CPR alone, 48 h, ± SEM, n = 3
  mortality at 48 h: 12%
[7]; topical application of 2 μg/bee and 0.2 μg/bee CPR alone
  mortality at 48 h: < 15%
[8]
  effect of propiconazole pretreatment on acute contact toxicity: significantly increased

## N#Cc1c(Cl)c(Cl)c(Cl)c(C#N)c1Cl [Chlorothalonil, chlorothalonil]
Honey bee CYP9Q3 [1]; [11]
  IC50: > 10 µM
Honey bee CYP9Q2 [2]; [12]
  IC50: > 10 µM

## Cc1cc(C2CC2)nc(Nc2ccccc2)n1 [Cyprodinil]
Honey bee CYP9Q3 [1]; [11]
  IC50: > 10 µM
Honey bee CYP9Q2 [2]; [12]
  IC50: > 10 µM

## CC1COC(Cn2cncn2)(c2ccc(Oc3ccc(Cl)cc3)cc2Cl)O1 (centres unmarked) [Difenoconazole, difenoconazole]
Honey bee CYP9Q3 [1]; [11]
  IC50: 0.032 µM
Honey bee CYP9Q3 [1]; IC50 CYP9Q3, lowest IC50 value
  IC50: ~0.03 µM
Honey bee CYP9Q3 [1]; BOMFC probe
  Hill slope CYP9Q3: −1.02
Honey bee CYP9Q2 [2]; [12]
  IC50: 0.033 µM
Honey bee CYP9Q2 [2]; IC50 CYP9Q2, lowest IC50 value
  IC50: ~0.03 µM
Honey bee CYP9Q2 [2]; BOMFC probe
  Hill slope CYP9Q2: −0.81

## N#CC(CCc1ccc(Cl)cc1)(Cn1cncn1)c1ccccc1 (centres unmarked) [Fenbuconazole, fenbuconazole]
Honey bee CYP9Q3 [1]; [11]
  IC50: 0.058 µM
Honey bee CYP9Q3 [1]; BOMFC probe
  Hill slope CYP9Q3: −0.86
Honey bee CYP9Q2 [2]; [12]
  IC50: 0.041 µM
Honey bee CYP9Q2 [2]; BOMFC probe
  Hill slope CYP9Q2: −0.67

## Cc1cc(C(F)(C(F)(F)F)C(F)(F)F)ccc1NC(=O)c1cccc(I)c1C(=O)NC(C)(C)CS(C)(=O)=O [Flubendiamide, flubendiamide]
Honey bee CYP9Q3 [1]; [13]
  IC50: > 100 µM
Honey bee CYP9Q3 [1]; [15]
  interaction with BOMFC metabolism by CYP9Q3: did not show any obvious interaction
Honey bee CYP9Q2 [2]; [14]
  IC50: > 100 µM
Honey bee CYP9Q2 [2]; [15]
  interaction with BOMFC metabolism by CYP9Q2: did not show any obvious interaction
[3]
  LD50 48 h: 253 ppm
  RR (resistance ratio): 1.73
  Slope: 4.62
[4]
  LD50 48 h: 147 ppm
Honey bee CYP6AQ1
  IC50: > 100 µM
  inhibition of CYP6AQ1-mediated BOMFC metabolism: did not show any obvious interaction
[6]
  LD50 48 h: 179 ppm
  RR (resistance ratio): 1.23
  Slope: 6.97
[7]; 100 μg/bee, FLB doses of 100 μg/bee, acute contact
  mortality at 48 h: < 5%
[8]
  effect of propiconazole pretreatment on acute contact toxicity: not influenced

## CC(C)NC(=O)N1CC(=O)N(c2cc(Cl)cc(Cl)c2)C1=O [Iprodione, iprodione]
Honey bee CYP9Q3 [1]; [11]
  IC50: > 10 µM
Honey bee CYP9Q2 [2]; [12]
  IC50: > 10 µM

## CC1(C)CCC(Cc2ccc(Cl)cc2)C1(O)Cn1cncn1 (centres unmarked) [Metconazole, metconazole]
Honey bee CYP9Q3 [1]; [11]
  IC50: 0.057 µM
Honey bee CYP9Q3 [1]; BOMFC probe
  Hill slope CYP9Q3: −1.03
Honey bee CYP9Q2 [2]; [12]
  IC50: 0.033 µM
Honey bee CYP9Q2 [2]; BOMFC probe
  Hill slope CYP9Q2: −0.6

## CCCC1COC(Cn2cncn2)(c2ccc(Cl)cc2Cl)O1 (centres unmarked) [Propiconazole, propiconazole]
Honey bee CYP9Q2 [9]
  Hill slope CYP9Q2: −0.88
Honey bee CYP9Q2 [9]; read-out: IC50 CYP9Q2
  IC50: 0.151 µM
Honey bee CYP9Q3 [10]
  Hill slope CYP9Q3: −1.10
Honey bee CYP9Q3 [10]; read-out: IC50 CYP9Q3
  IC50: 0.072 µM
[8]; propiconazole only, 10 μg/bee, test period 48 h
  effect on control bees: remained unaffected

## COC(=O)N(OC)c1ccccc1COc1ccn(-c2ccc(Cl)cc2)n1 [Pyraclostrobin, pyraclostrobin]
Honey bee CYP9Q3 [1]; [11]
  IC50: 7.84 µM
Honey bee CYP9Q3 [1]; BOMFC probe
  Hill slope CYP9Q3: −0.56
Honey bee CYP9Q2 [2]; [12]
  IC50: > 10 µM

— PMC9299185 (Pest Management Science, 2021)
